NPY Y2 blocker – NPY-Y2 receptor antagonists, primary screen, cell-based | Neuropeptide Y receptor type 2 (Homo sapiens), P49146 | 140,000 compounds, 0.99% hits | NPY-Y2 expressing cells, antagonist mode | inhibition, % at 2.7 µM;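 also: 0% = vehicle with agonist challenge and 100% = reference antagonist with challenge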
Target sequence (P49146 whole entry, looked up): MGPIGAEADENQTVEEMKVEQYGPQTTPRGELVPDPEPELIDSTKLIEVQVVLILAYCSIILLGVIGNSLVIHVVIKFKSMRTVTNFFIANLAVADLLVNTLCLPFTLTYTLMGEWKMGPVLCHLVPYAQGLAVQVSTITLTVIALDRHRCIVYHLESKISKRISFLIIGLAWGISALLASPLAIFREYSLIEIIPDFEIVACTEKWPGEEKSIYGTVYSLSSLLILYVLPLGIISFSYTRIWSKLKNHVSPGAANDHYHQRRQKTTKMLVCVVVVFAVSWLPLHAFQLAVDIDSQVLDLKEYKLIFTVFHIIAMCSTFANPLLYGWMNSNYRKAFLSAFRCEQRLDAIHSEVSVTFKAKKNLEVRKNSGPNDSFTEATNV
NPY Y1 blocker – NPY-Y1 receptor antagonists, primary screen, cell-based | AID 1040, 2008 | Neuropeptide Y receptor type 1 (Homo sapiens), P25929 | 200,000 compounds, 1% hits | HEK293-CNG Y1 cells, membrane potential fluorescence; NPY at EC95, then isoproterenol | inhibition, % at 3.6 µM;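 active = inhibition above the campaign mean inhibition of all tested compounds plus 3 SD, cut at about 20% in these data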;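 also: 0% = DMSO wells given NPY plus isoproterenol and 100% = isoproterenol alone without NPY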
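Benchmarks – high control isoproterenol alone, low control NPY with isoproterenol · Material – HEK293 Y1/CNG channel cell line · Times – dye 3 h, compound 60 min room temperature, stimulation 45 min · Probe or stimulus – NPY (25 nM), isoproterenol (1 µM), Ro 20-1724 (25 µM) · Evaluation – % inhibition of NPY effect · Signal – fluorescence, membrane potential probe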
PGE2 EP2 inh – human EP2 receptor antagonists, primary screen, TR-FRET cAMP, C6 glioma cells | inhibition, % at 25 µM | C6 glioma cells expressing human EP2; cells stimulated with saturating PGE2 | Prostaglandin E2 receptor EP2 subtype (Homo sapiens), P43116 | 260,000 compounds, 0.52% hits;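 active = percent inhibition above 40 after rounding to a whole number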;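 also: rat C6 glioma host cells with rolipram phosphodiesterase inhibitor present; the protocol text gives 20 µM as final concentration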
NPY1 pot ag – NPY-Y1 receptor potentiators or agonists, primary screen, cell-based; Neuropeptide Y receptor type 1 (Homo sapiens), P25929; NPY-Y1 expressing cells, potentiator/agonist activation; activation, % at 3.6 µM; 220,000 compounds, 0.37% hits; in the data active = activation above about 33%, passing the limit was not always enough;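 also: cells stimulated with NPY at EC10 then isoproterenol at EC100; 0% = low agonist plus stimulus and 100% = saturating agonist plus stimulus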
NPY-Y2 PAM-ag – NPY-Y2 potentiators or agonists, primary screen, cell-based; cells expressing NPY-Y2, potentiator/agonist read-out; activation, % at 3.6 µM; 220,000 compounds, 0.45% hits; AID 1359, 2008; in the data active = activation above about 27%;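 also: cells stimulated with NPY near EC25 plus isoproterenol at EC100; 0% = vehicle plus submaximal agonist and 100% = vehicle plus saturating agonist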
EP2 mod – EP2 receptor modulators, cAMP readout, primary screen, cell-based, HTRF cAMP, PGE2 stimulation; Prostaglandin E2 receptor EP2 subtype (Homo sapiens), P43116; EP2-expressing cells, cAMP HTRF FRET, PGE2 co-stimulation; induction, % at 25 µM; 260,000 compounds, 0.83% hits; AID 940, 2007;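 active = compounds whose cAMP rise, as percent of the full-agonist control response, exceeds 60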;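 also: rat C6 glioma line stably carrying human EP2 under a CMV promoter; the protocol text gives 20 µM as final concentration; 100% = response of wells given 1 µM PGE2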
NPY1 antag conf – NPY-Y1 receptor antagonists, retest of hits, confirmation, HEK293-CNG cells, membrane potential fluorescence, triplicate | shares compounds with NPY Y1 blocker | cAMP; NPY challenge against isoproterenol-raised cAMP | inhibition, % at 3.6 µM | 1,200 compounds, 21% hits | AID 1254, 2008; in the data active = inhibition above about 20%;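 also: 0% = vehicle with agonist plus stimulus and 100% = stimulus alone without agonist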
NPY2 antag ctr – NPY-Y2 receptor antagonists, selectivity check, confirmation, counter-screen for NPY-Y1 antagonist project, HEK293-CNG cells, membrane potential fluorescence, triplicate; shares compounds with NPY Y1 blocker; antagonism; cells given NPY, then isoproterenol; inhibition, % at 3.6 µM; 1,200 compounds, 28% hits; AID 1255, 2008;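 also: 0% = DMSO with agonist challenge and 100% = reference antagonist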
Active calls of the source: *. Compounds with a hit are over-represented: about 2.8% of the library has one in this group of screens. Rule as the data show it, unless noted: active = inhibition above about 17%; inactive = the rest.

`S=c1[nH]nc(-c2ccc3ccccc3n2)o1` gave NPY Y2 blocker 12.4, NPY Y1 blocker 20.4*, PGE2 EP2 inh 14.4, NPY1 pot ag -2.8, NPY-Y2 PAM-ag -10.8, EP2 mod 19.7, NPY1 antag conf 11.1 and NPY2 antag ctr 7.1.
`Cc1ccc2cc(CN(Cc3ccc(F)cc3)Cc3nnnn3C3CCCC3)c(=O)[nH]c2c1` gave NPY Y2 blocker 5.7, NPY Y1 blocker 14.4, PGE2 EP2 inh 3.5, NPY1 pot ag 4.6, NPY-Y2 PAM-ag -0.1 and EP2 mod 57.5.
CCc1ccc(NC(=O)CSc2nc3ccccc3c(=O)n2CCCN2CCC(C)CC2)cc1 was read as NPY Y1 blocker 37.6*, PGE2 EP2 inh 8.2, NPY1 pot ag -38.4, NPY-Y2 PAM-ag -15.3, EP2 mod 13.6, NPY1 antag conf 47.4* and NPY2 antag ctr 50.6*.
Screening CCOC(=O)c1c(N2C(=O)Nc3ccccc3N2O)sc2c1CCCC2 returned NPY Y2 blocker 3.8, NPY Y1 blocker -0.2, PGE2 EP2 inh 7.0, NPY1 pot ag 17.8, NPY-Y2 PAM-ag 4.9 and EP2 mod 25.5.
For CCOC(=O)c1sc(N(Cc2ccccc2)C(=O)COC(=O)c2ccccc2O)nc1C the results were NPY Y2 blocker 12.5, NPY Y1 blocker 20.2*, PGE2 EP2 inh 9.3, NPY1 pot ag -45.2, NPY-Y2 PAM-ag -3.6, EP2 mod -15.9, NPY1 antag conf 15.7 and NPY2 antag ctr 8.5.
CCOc1ccc(OCC)c(NC(=O)CSc2nnc3c(n2)C2(C)CCC3C2(C)C)c1 (stereo not drawn) was read as PGE2 EP2 inh 13.6 and EP2 mod 14.0.
`COc1cc2cc(C(=O)O)n(C)c2c(OC)c1OC` gave NPY Y2 blocker 8.4, NPY Y1 blocker 25.3*, PGE2 EP2 inh 2.4, NPY1 pot ag -12.2, NPY-Y2 PAM-ag 3.4, EP2 mod 25.4, NPY1 antag conf 3.5 and NPY2 antag ctr 3.4.
Screening CCCOC(=O)C(C)n1cnc2sc(C(=O)Nc3ccccc3OC)c(C)c2c1=O (stereo not drawn) returned PGE2 EP2 inh 12.4 and EP2 mod -24.5.
`CCCCCCn1c2c(c(=N)c3c1CCC3)CCC2` gave NPY Y2 blocker 3.2, NPY Y1 blocker 23.7*, PGE2 EP2 inh 4.7, NPY1 pot ag -71.5, NPY-Y2 PAM-ag 3.9, EP2 mod 3.6, NPY1 antag conf 29.2* and NPY2 antag ctr 16.7.
`COc1ccc(C2Nc3ccccc3C(=O)N2Cc2ccccc2)cc1COc1ccccn1` (stereo not drawn) gave NPY Y2 blocker 14.5, NPY Y1 blocker 35.8*, PGE2 EP2 inh 2.9, NPY1 pot ag -4.5, NPY-Y2 PAM-ag -17.4, EP2 mod 23.0, NPY1 antag conf 4.4 and NPY2 antag ctr 6.1.
`CCc1nn(CC(=O)NCCN(CC)CC)c(=O)c2cc3ccsc3n12` gave EP2 mod -9.6.
Screening COc1ccc(/C(O)=C2/C(=O)C(=O)N(C)C2c2ccc(C)cc2)cc1OC (stereo not drawn) returned PGE2 EP2 inh 13.3 and EP2 mod 3.2.
Screening COC(=O)c1ccc(S(=O)(=O)N(Cc2cc3c(C)ccc(C)c3[nH]c2=O)CC2CCCO2)cc1 (stereo not drawn) returned PGE2 EP2 inh 12.0 and EP2 mod -15.3.
For COc1ccc(OC)c(NC(=O)CSc2ncnc3sc(C)c(C)c23)c1 the results were PGE2 EP2 inh 5.8 and EP2 mod 19.5.
For Cc1cc(N/C(=N/S(=O)(=O)c2cc(F)ccc2F)c2ccccc2)n(-c2ccccc2)n1 the results were NPY Y1 blocker 1.4, PGE2 EP2 inh 5.5, NPY1 pot ag 6.0, NPY-Y2 PAM-ag -3.0 and EP2 mod 20.4.
